# Results published in the M2OR odorant receptor database.
# How the values were obtained:
# Or1m1 (Mus musculus) = biological target: T1, Or1m1 (Mus musculus) (UniProt Q8VFM9); details: stereoisomer not certain
# T1 sequence (whole entry): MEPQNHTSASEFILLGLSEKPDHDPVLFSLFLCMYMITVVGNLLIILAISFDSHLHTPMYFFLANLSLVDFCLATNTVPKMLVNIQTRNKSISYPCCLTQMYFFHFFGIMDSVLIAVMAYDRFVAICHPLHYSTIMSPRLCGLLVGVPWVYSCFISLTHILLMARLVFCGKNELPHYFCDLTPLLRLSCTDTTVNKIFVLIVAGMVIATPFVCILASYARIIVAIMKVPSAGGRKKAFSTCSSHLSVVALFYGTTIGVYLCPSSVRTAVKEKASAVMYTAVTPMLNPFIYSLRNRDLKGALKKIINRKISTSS
# Outline: (§1)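 Each entry records the cell line, G-protein, co-transfected protein and tags used. Methods varied with the source, often transient luciferase assays in mammalian cell lines. A receptor–molecule pair is called responsive (active) if the original authors judged its signal statistically different from baseline and non-responsive (inactive) otherwise.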
# Or5ar1 (Mus musculus) = biological target: T2, Or5ar1 (Mus musculus) (UniProt Q8VGS3); details: stereoisomer not certain
# T2 sequence (whole entry): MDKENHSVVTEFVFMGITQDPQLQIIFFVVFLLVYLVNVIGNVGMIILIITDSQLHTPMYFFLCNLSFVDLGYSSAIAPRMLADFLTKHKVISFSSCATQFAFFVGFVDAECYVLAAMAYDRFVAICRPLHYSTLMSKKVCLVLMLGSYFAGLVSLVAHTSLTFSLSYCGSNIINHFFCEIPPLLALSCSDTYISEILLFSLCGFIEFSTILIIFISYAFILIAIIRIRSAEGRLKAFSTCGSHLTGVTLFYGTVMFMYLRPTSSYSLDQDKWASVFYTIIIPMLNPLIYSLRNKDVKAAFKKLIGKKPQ
# Outline: as §1
Structure (SMILES),odorant receptor agonist call (Or1m1 (Mus musculus)),odorant receptor agonist call (Or5ar1 (Mus musculus))
CCCCCC=CCCC=O,inactive,inactive
CCN(CC)CC,inactive,inactive
C=CC(=C)CCC=C(C)CCC=C(C)C,inactive,inactive
CCCCCCCCCC=CC=O,inactive,inactive
COc1ccccc1,inactive,inactive
CCSCC,inactive,inactive
C=CC(=O)CCCCC,inactive,inactive
C=C(C)C1CCC(C)C(O)C1 (centres undefined),inactive,inactive
C1CCOC1,inactive,inactive
CCC=CCCCCC=O,inactive,inactive
Cc1ccc(OC(=O)C(C)C)cc1,inactive,inactive
OCCc1ccccc1,inactive,inactive
CCCC(C)C(=O)OCC (centres undefined),inactive,inactive
COC(OC)c1ccccc1,inactive,inactive
CC(C)=CCCC(C)=CCOC(=O)C(C)C,inactive,inactive
CC(CC=O)CCCC(C)(C)O (centres undefined),inactive,inactive
C=CC(C)=CCC=C(C)CCC=C(C)C,inactive,inactive
CCSSCC,inactive,inactive
CC1(C)CC(=O)CC(=O)C1,inactive,inactive
CC(=O)OCc1ccc2c(c1)OCO2,inactive,inactive
Cc1c(C)c(C)c(C=O)c(C)c1C,inactive,inactive
CCCCCC(C=O)=Cc1ccccc1,inactive,inactive
CC=CC(=O)C1=C(C)CCCC1(C)C,inactive,inactive
C=C(C)C1CCC2(C)OC2C1 (centres undefined),inactive,inactive
CSSCc1ccco1,inactive,inactive
O=C(O)CCCCCCCCC(=O)O,inactive,inactive
CCCCCOC(=O)CC,inactive,inactive
